Columns and labels:
[1] = target: Muscarinic acetylcholine receptor; assay: Displacement of [3H]-QNB from muscarinic receptor in rat brain membranes incubated for 45 mins under dark conditions by radioligand binding assay; assay type: cell membranes
In short: (§1)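 Rat brain cortex membranes (meninges and white matter removed, homogenized and centrifuged twice at 50,000 x g, stored at -80 °C). Each tube held 20 μg membrane protein, 200 pM [³H]QNB and competitor at varying concentrations in 10 mM Tris-HCl pH 7.0 with 6 mM MgCl₂, incubated 45 min at 25 °C. Nonspecific binding was defined with 2 μM atropine. Samples were filtered on glass fiber, washed twice with ice-cold buffer and counted by scintillation.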

[2] = target: T1, Muscarinic acetylcholine receptor M1 (Homo sapiens, UniProt P11229); assay: Agonist activity at human muscarinic M1 receptor expressed in HEK293T cells co-expressing Galpha subunit and PLC-beta3 by split luciferase complementation assay; assay type: cell-based
T1 sequence (P11229 whole entry): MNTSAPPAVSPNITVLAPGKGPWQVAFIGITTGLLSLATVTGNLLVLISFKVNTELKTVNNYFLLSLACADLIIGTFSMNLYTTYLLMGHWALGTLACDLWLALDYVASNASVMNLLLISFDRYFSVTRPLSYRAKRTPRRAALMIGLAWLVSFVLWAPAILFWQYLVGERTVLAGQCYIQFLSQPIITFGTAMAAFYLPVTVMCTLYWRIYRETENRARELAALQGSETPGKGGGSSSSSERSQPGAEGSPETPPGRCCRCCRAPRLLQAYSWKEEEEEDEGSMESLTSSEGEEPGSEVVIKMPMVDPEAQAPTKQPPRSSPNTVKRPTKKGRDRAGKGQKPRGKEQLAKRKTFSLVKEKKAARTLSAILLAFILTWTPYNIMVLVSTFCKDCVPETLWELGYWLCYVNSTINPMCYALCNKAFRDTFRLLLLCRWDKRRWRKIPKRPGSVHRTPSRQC

[3] = Chemical stability of the compound at 50 uM incubated for 120 mins under dark conditions by UV-vis spectroscopic analysis; assay type: physicochemical; conditions: 2 h
[4] = target: Muscarinic acetylcholine receptor; assay: Displacement of [3H]-QNB from muscarinic receptor in rat brain membranes incubated for 45 mins under irradiation exposure at 365 nm by radioligand binding assay; assay type: cell membranes; in short: as §1

| Structure (SMILES) | pIC50 [1] | pEC50 [2] | Stability [3] | pIC50 [4] |
| --- | --- | --- | --- | --- |
| C[N+](C)(CC#CCOC1=NOCC1)Cc1cc(F)c(/N=N\c2c(F)cccc2F)c(F)c1.[Br-] |  | 7.14 | Stable |  |
| C[N+](C)(CC#CCOC1=NOCC1)CCCC[N+](C)(C)CC#CCOC1=NOCC1 |  | 6.49 |  |  |
| C[N+](C)(CC#CCOC1=NOCC1)Cc1cc(F)c(/N=N/c2c(F)cccc2F)c(F)c1.[Br-] | 5.25 | 7.2 | Stable | 5.4 |
| C[N+](C)(CC#CCOC1=NOCC1)CCCCCCCCCC[N+](C)(C)CC#CCOC1=NOCC1 |  | 7.86 |  |  |
| C[N+](C)(CC#CCOC1=NOCC1)CCCCCCCC[N+](C)(C)CC#CCOC1=NOCC1 |  | 6.89 |  |  |
| C[N+](C)(CC#CCOC1=NOCC1)CCCCCC[N+](C)(C)CC#CCOC1=NOCC1 |  | 6.77 |  |  |
| C[N+](C)(C)CC#CCOC1=NOCC1 |  | 8.9 |  |  |

Results, then the compound that gave them:

| pIC50 [1] | pEC50 [2] | Stability [3] | pIC50 [4] | Structure (SMILES) |
| --- | --- | --- | --- | --- |
| 5.15 | 5.49 | Stable | 5.13 | C[N+](C)(CC#CCOC1=NOCC1)Cc1ccc(/N=N/c2ccccc2)cc1.[Br-] |
| 6.82 | 8.97 | Stable | 6.44 | C[N+](C)(CC#CCOC1=NOCC1)Cc1cc(F)c(/N=N/c2c(F)cc(C[N+](C)(C)CC#CCOC3=NOCC3)cc2F)c(F)c1.[Br-].[Br-] |
|  | 8.3 | Stable |  | C[N+](C)(CC#CCOC1=NOCC1)Cc1cc(F)c(/N=N\c2c(F)cc(C[N+](C)(C)CC#CCOC3=NOCC3)cc2F)c(F)c1.[Br-].[Br-] |
|  | 7.49 | Stable |  | C[N+](C)(CC#CCOC1=NOCC1)Cc1ccc(/N=N\c2ccc(C[N+](C)(C)CC#CCOC3=NOCC3)cc2)cc1.[Br-].[Br-] |
|  | 5.68 | Stable |  | C[N+](C)(CC#CCOC1=NOCC1)Cc1ccc(/N=N\c2ccccc2)cc1.[Br-] |

— ChEMBL document CHEMBL4316603, “Fluorination of Photoswitchable Muscarinic Agonists Tunes Receptor Pharmacology and Photochromic Properties” (J Med Chem, 2019)
